High-throughput results from PubChem.
SR-BI HDL uptake – inhibitors of mouse SR-BI mediated HDL lipid uptake; inhibition, % at 12.5 µM; ldlA[mSR-BI] CHO cells, DiI-HDL uptake fluorescence, 3 h; AID 488896; 0.96% of 320,000 active;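 active = mean replicate inhibition of at least 70% and a set share of replicates each scoring 70 or more; inconclusive = meets just one of the two criteria; inactive = fails both criteria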;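 note: 0% = median of neutral control wells and 100% = median of positive control wells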
Target sequence (Q61009 whole entry, looked up): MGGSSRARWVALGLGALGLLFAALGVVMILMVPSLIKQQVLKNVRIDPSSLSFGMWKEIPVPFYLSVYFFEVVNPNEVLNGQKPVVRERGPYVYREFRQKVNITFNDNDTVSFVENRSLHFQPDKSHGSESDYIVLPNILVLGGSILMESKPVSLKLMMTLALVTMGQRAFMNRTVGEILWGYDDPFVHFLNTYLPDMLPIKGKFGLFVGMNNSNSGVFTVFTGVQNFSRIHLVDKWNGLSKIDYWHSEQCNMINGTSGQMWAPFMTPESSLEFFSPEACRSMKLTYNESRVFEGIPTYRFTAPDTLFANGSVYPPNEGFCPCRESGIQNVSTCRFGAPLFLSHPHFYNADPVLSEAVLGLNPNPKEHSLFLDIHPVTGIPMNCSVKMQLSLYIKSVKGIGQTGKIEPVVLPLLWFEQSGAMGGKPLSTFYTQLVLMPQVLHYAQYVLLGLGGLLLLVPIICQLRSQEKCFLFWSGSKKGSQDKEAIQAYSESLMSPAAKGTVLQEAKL
SR-BI uptake up – enhances SR-BI lipid uptake from DiI-HDL. activation, % at 12.5 µM. 0.096% of 320,000 active. CHO ldlA[mSR-BI] cells, DiI-HDL uptake fluorescence, 3 h; 100 = double the neutral-control signal. AID 504775;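 active = mean replicate activation of at least 60% and every replicate at or above 60%; inconclusive = mean or all-replicate condition met, but not both; inactive = mean below 60% and not all replicates reaching 60%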;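 note: 0% = median plate neutral-control signal and 100% = twice that signal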
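Test system: SR-BI-overexpressing, LDLR-lacking CHO cells. Measured by: DiI fluorescence, bottom read. Medium: Ham's F12 with 0.5% BSA, HEPES 25 mM, pH 7.4. Timing: 3 h uptake period with compound, 37 °C.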
Statin myotox sup – suppression of simvastatin myotoxicity | rescue of ATP level, % at 7.49 µM | C2C12 myotubes + simvastatin, ATP luminescence, 48 h; scaled: DMSO 0, geranylgeraniol control 100 | 0.78% of 330,000 active | AID 602340;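 active = mean ATP rescue above about 67%, or every replicate alone reaching that limit, limit read from the data, passing the limit was not always enough; inconclusive = no clear call, values can overlap the other calls; inactive = mean under the limit and some replicate under it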;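 note: myotubes were challenged with 10 µM simvastatin during compound exposure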
Vif inh – HIV Vif inhibition. HEK293T cells, Vif self-association by quenched fluorescence, imaging, 24 h. 0.35% of 340,000 active. inhibition, % at 7.49 µM; in the data active = inhibition above about 50%, passing the limit was not always enough; inconclusive = no clear call, values can overlap the other calls; inactive = below about 31%
* hit, by the source's call; ? = inconclusive; nt = not tested or not shown. In the library only some 1.7% were active in any assay of this set; here they are far more common.

SMILES	SR-BI HDL uptake	SR-BI uptake up	Statin myotox sup	Vif inh
O=C(CCCCCCC(=O)Nc1ccccc1)NO	-10	10	-101	152*
CC(C)C(=O)Nc1ccc(C(=O)N/N=C/c2cc(Br)cc(Br)c2O)cc1	146*	-147	nt	4
Cc1cc(=O)oc2cc(OCc3cc4c(cc3Cl)OCO4)ccc12	83*	-83	5	40*
NNC(=O)c1ccc(N2CCc3ccccc32)c([N+](=O)[O-])c1	79*	-79	7	-7
C[C@@H]1CN([C@H](C)CO)C(=O)c2cc(NC(=O)Nc3ccc(C(F)(F)F)cc3)ccc2O[C@@H]1CN(C)Cc1ccc(C(=O)Nc2ccccc2N)cc1	nt	nt	113*	nt
COc1ccc(-c2cc(C(=O)Nc3c(C)n(C)n(-c4ccccc4)c3=O)c3ccccc3n2)cc1OC	92*	-92	nt	-10
COc1ccc(-c2cc(C3CC3)nc3sc(C#N)c(N)c23)cc1	69	-69	77*	-1
COc1ccc(/C(C)=N/NC(=O)c2ccc(CSc3cccc4cccnc34)cc2)cc1OC	90*	-90	-12	nt
Cc1ccc(NC(=O)CSCC(=O)Nc2ccc(N3CCOCC3)cc2N2CCOCC2)cc1	9	-9	-4	12
COc1ccccc1NS(=O)(=O)c1ccc(C(=O)NCCCN2CCOCC2)cc1	-4	4	-5	89*
CSc1nc2ncc(C(=O)O)c(N)n2n1	-20	20	1	51*
C[C@H](NC(=O)C[C@H]1C=C[C@H](NC(=O)C2CC2)[C@@H](CO)O1)c1ccccc1	nt	nt	1	nt
COC(=O)C[C@@H]1C[C@H]2c3cc(NC(=O)c4cccnc4)ccc3O[C@H]2[C@H](CO)O1	nt	nt	2	nt
Cc1ccc(-c2nc3cc(NC(=O)C(C)C)ccc3o2)cc1	21	-21	-33	-4
COc1ccc(-c2cnc3c(c2)C(=O)N([C@H](C)CO)C[C@H](C)[C@@H](CN(C)C(=O)NC2CCCC2)O3)cc1	nt	nt	38	nt
O=C(CNC(=O)c1ccncc1)N/N=C/c1ccccn1	-15	15	nt	59*
CN1[C@@H]2Cn3c(cccc3=O)[C@H]1[C@@H](C(=O)NCC1CCCCC1)[C@@H]2CO	nt	nt	-5	nt
COc1ccc(NC(=O)N(C)C[C@H]2Oc3ccc(NC(=O)c4ccncc4)cc3C(=O)N([C@H](C)CO)C[C@H]2C)cc1	nt	nt	-6	nt
COc1ccccc1OCC(=O)Nc1ccc(NC(=O)COc2ccccc2OC)cc1	92*	-92	nt	nt
CCc1csc(N2[C@@H](C#N)[C@H](c3ccc(-c4cccc(F)c4)cc3)[C@@H]2CO)n1	nt	nt	-1	nt
C[C@H](CO)N1C[C@H](C)[C@@H](CN(C)CC2CCCCC2)Oc2ccc(NC(=O)Nc3ccccc3)cc2C1=O	nt	nt	-6	nt
C[C@H]1CN([C@@H](C)CO)C(=O)Cc2cc(NC(=O)C3CC3)ccc2O[C@@H]1CN(C)C(=O)Nc1cccc2ccccc12	nt	nt	13	nt
COc1cc(/C=C(\C#N)c2nc3ccc(C)cc3[nH]2)c([N+](=O)[O-])cc1OC	48	-48	57	-22
CN(C)C(=O)c1cccc(-c2ccc([C@@H]3[C@@H](C#N)N(C(=O)C4CCCCC4)[C@H]3CO)cc2)c1	nt	nt	1	nt
CCNC(=S)N/N=C/c1sc(N2CCCCC2)nc1-c1cccs1	67	-67	nt	69*
SMILES	SR-BI HDL uptake	SR-BI uptake up	Statin myotox sup	Vif inh
COc1ccc(-c2cc(OC)c3ccccc3n2)cc1	35	-35	nt	-3
CCCSC1=N/C(=C\c2ccsc2)C(=O)S1	8	-8	103*	-1
Cc1ccc(/C=C/C(=O)Nc2ccc([N+](=O)[O-])cc2)o1	75*	-75	-2	-5
Cc1ccc(-c2nc(N/N=C/c3ccccc3[N+](=O)[O-])c3ccccc3n2)cc1	87*	-87	-105	-2
NC(=O)N/N=C\c1cc(Br)ccc1O	-15	15	nt	0
O=c1cc(-c2ccncc2)oc2ccccc12	-24	24	115*	-4
Cn1c(C(=O)NCCC2=CCCCC2)cc2c(=O)n3ccccc3nc21	2	-2	-3	-8
C=CCOc1ccc(/C(CC)=N/O)cc1OC	-11	11	117*	-13
COc1ccc(NC(=O)c2cc(-c3ccc(C)o3)nc3ccccc23)cc1OC	83*	-83	nt	-22
COc1cc(/C=N/N=C2/C(=O)Nc3ccccc32)ccc1O	-7	7	nt	2
COc1ccc(NS(=O)(=O)c2ccc(N3CCOCC3)c(NC(=O)C(C)C)c2)cc1	2	-2	-8	-3
O=C(N/N=C/c1cccs1)c1cc(-c2ccncc2)nc2ccccc12	31	-31	-44	117*
O=C(NC(=S)NCCN1CCOCC1)c1ccc(Cl)cc1Cl	nt	nt	89*	-1
CO[C@H]1CN(C)C(=O)c2cc(NC(=O)C3CCC3)ccc2OC[C@@H](C)N(Cc2cccnc2)C[C@@H]1C	nt	nt	5	nt
CCC(=O)N1CC[C@H]2[C@H](CO)Nc3ccc(-c4cccc(C#N)c4)cc3[C@H]21	nt	nt	-8	nt
Cc1ccc(NC(=O)c2cc(S(=O)(=O)N3CCCCC3)ccc2N2CCOCC2)cc1S(=O)(=O)N(C)C	1	-1	-20	52*
O=C(N/N=C/c1cc(Br)ccc1OC(=O)c1ccc(Br)cc1)c1ccncc1	96*	-96	nt	5
C[C@@H]1CCCCO[C@H](CN(C)C(=O)C2CCCCC2)[C@H](C)CN([C@@H](C)CO)C(=O)c2cc(N(C)C)ccc2O1	nt	nt	27	nt
S=C(Nc1ccc(Cl)cc1)c1nc2ccccc2[nH]1	123*	-123	nt	1
C[C@@H]1CN([C@@H](C)CO)S(=O)(=O)c2ccc(C3=CCCCC3)cc2O[C@@H]1CN(C)C(=O)Nc1ccc2c(c1)OCO2	nt	nt	-3	nt
C[C@H](CO)N1C[C@H](C)[C@H](CN(C)C(=O)Nc2ccc(C(F)(F)F)cc2)Oc2ccc(NC(=O)Nc3ccc(F)cc3)cc2CC1=O	nt	nt	3	nt
COc1ccc(/C=C/c2c(-c3ccc(OC)cc3)oc3ccccc23)cc1	78*	-78	1	-4
CNC[C@@H]1Oc2ccc(NC(=O)Nc3ccc(C(F)(F)F)cc3)cc2CC(=O)N([C@H](C)CO)C[C@H]1C	nt	nt	13	nt
C[C@@H]1CCCCO[C@@H](CN(C)S(=O)(=O)c2ccc(Cl)cc2)[C@H](C)CN([C@H](C)CO)C(=O)c2cc(NC(=O)CCCN(C)C)ccc2O1	nt	nt	-33	nt
C[C@H]1CN([C@@H](C)CO)C(=O)Cc2cc(NC(=O)Cc3cn(C)c4ccccc34)ccc2O[C@H]1CN(C)Cc1ccc(Oc2ccccc2)cc1	nt	nt	48	nt
Oc1ccccc1-c1nc(/C=C/c2ccccc2)nn1-c1ccccc1	55	-55	nt	0
CCCCn1c(N)c(-c2nc3ccccc3o2)c2c([N+](=O)[O-])nn(C)c(=O)c21	9	-9	nt	3
Cc1c(C(=O)C(C)C)n(C)c2ccccc12	0	0	-12	59*
C/C(=N\NC(=O)c1ccc(CSc2cccc3cccnc23)cc1)C1CCCCC1	24	-24	10	nt
